Active and inactive are the calls of the source. The calls are words filed in the database; no cut-off is given here.
Assays:
PBMC [1] = test: Immunomodulatory activity in human PBMC assessed as induction of IL6 at 50 ug/ml after 24 hrs; format: functional, cell-based
How it was run: (§1)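 Human PBMCs plated at 5 × 10^6 cells/mL; compounds dissolved in PBS added at various concentrations, 37 °C for 24 h. Supernatant cytokines/chemokines quantified with human Luminex multiplex kit.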

PBMC [2] = test: Immunomodulatory activity in human PBMC assessed as induction of IFNalpha at 50 ug/ml after 24 hrs; format: functional, cell-based; how it was run: as §1
Homo sapiens [3] = species on record: Homo sapiens; test: Immunostimulatory activity in human pDC assessed as induction of IP10 at 100 ug/ml after 24 hrs; format: functional
How it was run: (§2)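 Human pDCs plated at 1 × 10^6 cells/mL; compounds in PBS added, 37 °C for 24 h; supernatant cytokines/chemokines by human Luminex multiplex kit.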

Homo sapiens [4] = species on record: Homo sapiens; test: Immunostimulatory activity in human mDC assessed as induction of IP10 at 100 ug/ml after 24 hrs; format: functional
How it was run: (§3)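 Human mDCs isolated from PBMCs by CD19+ B-cell depletion then BDCA1 positive selection; plated at 1 × 10^6 cells/mL, compounds in PBS, 37 °C for 24 h; supernatant cytokines by human Luminex multiplex. Representative of four independent experiments.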

Homo sapiens [5] = species on record: Homo sapiens; test: Immunostimulatory activity in human mDC assessed as induction of IL12 at 100 ug/ml after 24 hrs; format: functional; how it was run: as §3
PBMC [6] = test: Immunomodulatory activity in human PBMC assessed as induction of MIP1alpha at 50 ug/ml after 24 hrs; format: functional, cell-based; how it was run: as §1
Homo sapiens [7] = species on record: Homo sapiens; test: Immunostimulatory activity in human pDC assessed as induction of IL6 at 100 ug/ml after 24 hrs; format: functional; how it was run: as §2
[8] = molecular target: T1, Toll-like receptor 8 (Homo sapiens) (UniProt Q9NR97); test: Activation of human TLR8 expressed in HEK293XL assessed as fold induction of NF-kappaB activity at 50 ug/ml after 18 hrs by reporter gene assay relative to control
T1 sequence (whole entry): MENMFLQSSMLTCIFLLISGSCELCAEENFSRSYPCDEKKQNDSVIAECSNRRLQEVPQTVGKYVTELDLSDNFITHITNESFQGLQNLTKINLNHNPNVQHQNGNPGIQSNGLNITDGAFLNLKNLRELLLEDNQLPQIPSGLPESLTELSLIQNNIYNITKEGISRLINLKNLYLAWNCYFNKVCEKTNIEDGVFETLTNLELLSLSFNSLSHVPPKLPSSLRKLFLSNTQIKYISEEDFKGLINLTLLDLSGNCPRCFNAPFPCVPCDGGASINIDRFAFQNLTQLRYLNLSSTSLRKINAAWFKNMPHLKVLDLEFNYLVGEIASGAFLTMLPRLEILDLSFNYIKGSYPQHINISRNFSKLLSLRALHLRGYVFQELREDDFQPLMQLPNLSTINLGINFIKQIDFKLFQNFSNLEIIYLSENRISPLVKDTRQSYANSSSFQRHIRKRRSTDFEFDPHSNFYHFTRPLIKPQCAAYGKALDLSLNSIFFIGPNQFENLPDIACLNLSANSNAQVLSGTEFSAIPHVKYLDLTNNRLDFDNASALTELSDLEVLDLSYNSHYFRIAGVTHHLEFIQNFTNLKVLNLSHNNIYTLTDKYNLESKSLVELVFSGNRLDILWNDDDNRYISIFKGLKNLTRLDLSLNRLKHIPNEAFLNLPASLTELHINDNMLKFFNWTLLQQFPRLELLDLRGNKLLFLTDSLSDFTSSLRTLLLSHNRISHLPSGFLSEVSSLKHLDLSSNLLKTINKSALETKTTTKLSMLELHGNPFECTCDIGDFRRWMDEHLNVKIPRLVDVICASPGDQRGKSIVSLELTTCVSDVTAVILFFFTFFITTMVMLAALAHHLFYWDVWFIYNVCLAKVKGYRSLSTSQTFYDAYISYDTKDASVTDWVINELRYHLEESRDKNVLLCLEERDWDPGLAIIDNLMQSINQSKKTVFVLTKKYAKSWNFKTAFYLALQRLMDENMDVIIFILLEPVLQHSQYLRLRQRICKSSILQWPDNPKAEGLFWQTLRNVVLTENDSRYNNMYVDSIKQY
How it was run: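 HEK293 cells stably expressing human TLR7 or TLR8, transiently transfected with SEAP reporter plasmid; medium replaced, SIMRA compounds added, 18 h incubation. Supernatant SEAP measured by QuantiBlue; expressed as fold increase in NF-κB activity over PBS control. Tabulated data at 50 μg/mL, representative of three independent experiments.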

PBMC [9] = test: Immunomodulatory activity in human PBMC assessed as induction of IL12 at 50 ug/ml after 24 hrs; format: functional, cell-based; how it was run: as §1
Homo sapiens [10] = species on record: Homo sapiens; test: Immunostimulatory activity in human mDC assessed as induction of IFNalpha at 100 ug/ml after 24 hrs; format: functional; how it was run: as §3
Homo sapiens [11] = species on record: Homo sapiens; test: Immunostimulatory activity in human pDC assessed as induction of IFNalpha at 100 ug/ml after 24 hrs; format: functional; how it was run: as §2
PBMC [12] = test: Immunomodulatory activity in human PBMC assessed as induction of MCP1 at 50 ug/ml after 24 hrs; format: functional, cell-based; how it was run: as §1
[13] = molecular target: Toll-like receptor 3 (Homo sapiens) (UniProt O15455); test: Activation of human TLR3 expressed in HEK293 assessed as induction of NF-kappaB activity reporter gene assay; format: cell-based
[14] = Metabolic stability in human serum assessed as full length product remaining after 10 mins by HPLC; format: ADME, cell-free; details: read-out: Stability
How it was run: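 About 0.5 A260 units compound in 1% human serum in PBS, 37 °C; aliquot taken at 10 min, analysed by anion-exchange HPLC for percent intact full-length product.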

PBMC [15] = test: Immunomodulatory activity in human PBMC assessed as induction of IP10 at 50 ug/ml after 24 hrs; format: functional, cell-based; how it was run: as §1
PBMC [16] = test: Immunomodulatory activity in human PBMC assessed as induction of IL1-beta at 50 ug/ml after 24 hrs; format: functional, cell-based; how it was run: as §1
Homo sapiens [17] = species on record: Homo sapiens; test: Immunostimulatory activity in human mDC assessed as induction of TNFalpha at 100 ug/ml after 24 hrs; format: functional; how it was run: as §3
Mus musculus = test: Immunomodulatory activity in C57BL/6 mouse assessed as induction of IL12 release at 25 mg/kg, sc after 2 hrs by ELISA; format: functional, organism-based; parameters: dose 25 mg/kg
How it was run: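 Female C57BL/6 wild-type mice, 5–8 weeks old, n=3; compounds given subcutaneously at 10 or 25 mg/kg. Retro-orbital blood at 2 h; serum cytokines by mouse Luminex multiplex or IL-12 ELISA.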

Homo sapiens [18] = species on record: Homo sapiens; test: Immunostimulatory activity in human mDC assessed as induction of IL6 at 100 ug/ml after 24 hrs; format: functional; how it was run: as §3
PBMC [19] = test: Immunomodulatory activity in human PBMC assessed as induction of TNFalpha at 50 ug/ml after 24 hrs; format: functional, cell-based; how it was run: as §1
PBMC [20] = test: Immunomodulatory activity in human PBMC assessed as induction of MIP1beta at 50 ug/ml after 24 hrs; format: functional, cell-based; how it was run: as §1

Toll-like receptor 3 (Homo sapiens), sequence (O15455 whole entry): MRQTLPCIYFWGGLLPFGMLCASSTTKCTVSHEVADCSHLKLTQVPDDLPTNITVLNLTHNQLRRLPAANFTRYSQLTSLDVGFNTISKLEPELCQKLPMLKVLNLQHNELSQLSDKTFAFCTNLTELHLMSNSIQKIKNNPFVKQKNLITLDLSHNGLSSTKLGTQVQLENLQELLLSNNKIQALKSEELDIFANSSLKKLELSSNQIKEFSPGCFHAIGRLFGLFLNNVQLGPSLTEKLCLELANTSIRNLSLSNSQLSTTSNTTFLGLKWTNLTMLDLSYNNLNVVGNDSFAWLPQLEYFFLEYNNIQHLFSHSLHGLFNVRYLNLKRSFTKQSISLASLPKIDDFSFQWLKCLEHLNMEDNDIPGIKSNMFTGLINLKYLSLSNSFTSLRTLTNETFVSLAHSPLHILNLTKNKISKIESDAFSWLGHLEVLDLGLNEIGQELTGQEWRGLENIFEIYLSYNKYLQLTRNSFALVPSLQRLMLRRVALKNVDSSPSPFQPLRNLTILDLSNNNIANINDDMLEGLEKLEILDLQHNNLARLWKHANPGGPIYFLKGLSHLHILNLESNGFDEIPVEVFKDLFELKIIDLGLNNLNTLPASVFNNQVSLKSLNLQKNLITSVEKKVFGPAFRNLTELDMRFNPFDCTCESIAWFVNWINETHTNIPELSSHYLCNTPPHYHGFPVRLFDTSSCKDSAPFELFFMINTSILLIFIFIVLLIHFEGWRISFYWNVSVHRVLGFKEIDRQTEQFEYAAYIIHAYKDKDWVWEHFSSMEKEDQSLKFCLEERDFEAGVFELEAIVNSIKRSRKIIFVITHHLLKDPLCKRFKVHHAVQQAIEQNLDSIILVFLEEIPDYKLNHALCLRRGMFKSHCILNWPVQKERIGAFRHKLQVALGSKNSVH

## Nc1ccn([C@@H]2O[C@H](CO[C@H]3[C@@H](O)[C@H](n4cnc5c(N)ncnc54)O[C@@H]3COP(=O)(S)O[C@H]3[C@@H](O)[C@H](n4ccc5c(=O)[nH]c(N)nc54)O[C@@H]3COP(=O)(S)O[C@H]3[C@@H](O)[C@H](n4ccc(=O)[nH]c4=O)O[C@@H]3COP(=O)(S)O[C@H]3[C@@H](O)[C@H](n4cnc5c(N)ncnc54)O[C@@H]3COP(=O)(S)O[C@H]3[C@@H](O)[C@H](n4ccc5c(=O)[nH]c(N)nc54)O[C@@H]3COP(=O)(S)O[C@H]3[C@@H](O)[C@H](n4ccc(=O)[nH]c4=O)O[C@@H]3CO)[C@@H](OP(=O)(S)OC[C@H]3O[C@@H](n4ccc5c(=O)[nH]c(N)nc54)[C@H](O)[C@@H]3OP(=O)(S)OC[C@H]3O[C@@H](n4cnc5c(N)ncnc54)[C@H](O)[C@@H]3OP(=O)(S)OC[C@H]3O[C@@H](n4ccc(=O)[nH]c4=O)[C@H](O)[C@@H]3OP(=O)(S)OC[C@H]3O[C@@H](n4ccc(=O)[nH]c4=O)[C@H](O)[C@@H]3OP(=O)(S)OCC(O)COP(=O)(S)O[C@H]3[C@@H](O)[C@H](n4ccc(=O)[nH]c4=O)O[C@@H]3COP(=O)(S)O[C@H]3[C@@H](O)[C@H](n4ccc(=O)[nH]c4=O)O[C@@H]3COP(=O)(S)O[C@H]3[C@@H](O)[C@H](n4cnc5c(N)ncnc54)O[C@@H]3COP(=O)(S)O[C@H]3[C@@H](O)[C@H](n4ccc5c(=O)[nH]c(N)nc54)O[C@@H]3COP(=O)(S)O[C@H]3[C@@H](O)[C@H](n4ccc(N)nc4=O)O[C@@H]3CO[C@H]3[C@@H](O)[C@H](n4cnc5c(N)ncnc54)O[C@@H]3COP(=O)(S)O[C@H]3[C@@H](O)[C@H](n4ccc5c(=O)[nH]c(N)nc54)O[C@@H]3COP(=O)(S)O[C@H]3[C@@H](O)[C@H](n4ccc(=O)[nH]c4=O)O[C@@H]3COP(=O)(S)O[C@H]3[C@@H](O)[C@H](n4cnc5c(N)ncnc54)O[C@@H]3COP(=O)(S)O[C@H]3[C@@H](O)[C@H](n4ccc5c(=O)[nH]c(N)nc54)O[C@@H]3COP(=O)(S)O[C@H]3[C@@H](O)[C@H](n4ccc(=O)[nH]c4=O)O[C@@H]3CO)[C@H]2O)c(=O)n1 (some centres not stated)
PBMC [1]
  Activity: 2760 pg/mL
PBMC [2]
  Activity: 131 pg/mL
Homo sapiens [3]
  Activity: Active
Homo sapiens [4]
  Activity: Active
Homo sapiens [5]
  Activity: Active
PBMC [6]
  Activity: 5790 pg/mL
Homo sapiens [7]
  Activity: Active
[8]
  fold change (FC): 1.6
PBMC [9]
  Activity: 434 pg/mL
Homo sapiens [10]
  Activity: Active
Homo sapiens [11]
  Activity: Active
PBMC [12]
  Activity: 56000 pg/mL
[13]
  Activity: inactive
[14]
  remaining at 10 min: 84%
PBMC [15]
  Activity: 155 pg/mL
PBMC [16]
  Activity: 306 pg/mL
Homo sapiens [17]
  Activity: Active
Mus musculus
  Activity: Active
Homo sapiens [18]
  Activity: Active
PBMC [19]
  Activity: 68 pg/mL
PBMC [20]
  Activity: 9960 pg/mL

## Nc1ccn([C@@H]2O[C@H](COP(=O)(S)O[C@H]3[C@@H](O)[C@H](n4cnc5c(N)ncnc54)O[C@@H]3CO)[C@@H](OP(=O)(S)OC[C@H]3O[C@@H](n4ccc(=O)[nH]c4=O)[C@H](O)[C@@H]3OP(=O)(S)OC[C@H]3O[C@@H](n4ccc(=O)[nH]c4=O)[C@H](O)[C@@H]3OP(=O)(S)OC[C@H]3O[C@@H](n4ccc5c(=O)[nH]c(N)nc54)[C@H](O)[C@@H]3OP(=O)(S)OC[C@H]3O[C@@H](n4cnc5c(N)ncnc54)[C@H](O)[C@@H]3OP(=O)(S)OC[C@H]3O[C@@H](n4cnc5c(N)ncnc54)[C@H](O)[C@@H]3OP(=O)(S)OC[C@H]3O[C@@H](n4ccc5c(=O)[nH]c(N)nc54)[C@H](O)[C@@H]3OP(=O)(S)OC[C@H]3O[C@@H](n4ccc(N)nc4=O)[C@H](O)[C@@H]3OP(=O)(S)OC[C@H]3O[C@@H](n4ccc(=O)[nH]c4=O)[C@H](O)[C@@H]3OP(=O)(S)OC[C@H]3O[C@@H](n4ccc(=O)[nH]c4=O)[C@H](O)[C@@H]3OP(=O)(S)OCC(O)COP(=O)(S)O[C@H]3[C@@H](O)[C@H](n4ccc(=O)[nH]c4=O)O[C@@H]3COP(=O)(S)O[C@H]3[C@@H](O)[C@H](n4ccc(=O)[nH]c4=O)O[C@@H]3COP(=O)(S)O[C@H]3[C@@H](O)[C@H](n4ccc(N)nc4=O)O[C@@H]3COP(=O)(S)O[C@H]3[C@@H](O)[C@H](n4ccc5c(=O)[nH]c(N)nc54)O[C@@H]3COP(=O)(S)O[C@H]3[C@@H](O)[C@H](n4cnc5c(N)ncnc54)O[C@@H]3COP(=O)(S)O[C@H]3[C@@H](O)[C@H](n4cnc5c(N)ncnc54)O[C@@H]3COP(=O)(S)O[C@H]3[C@@H](O)[C@H](n4ccc5c(=O)[nH]c(N)nc54)O[C@@H]3COP(=O)(S)O[C@H]3[C@@H](O)[C@H](n4ccc(=O)[nH]c4=O)O[C@@H]3COP(=O)(S)O[C@H]3[C@@H](O)[C@H](n4ccc(=O)[nH]c4=O)O[C@@H]3COP(=O)(S)O[C@H]3[C@@H](O)[C@H](n4ccc(N)nc4=O)O[C@@H]3COP(=O)(S)O[C@H]3[C@@H](O)[C@H](n4cnc5c(N)ncnc54)O[C@@H]3CO)[C@H]2O)c(=O)n1 (some centres not stated)
PBMC [1]
  Activity: 2730 pg/mL
PBMC [2]
  Activity: 230 pg/mL
Homo sapiens [3]
  Activity: Active
Homo sapiens [4]
  Activity: Active
Homo sapiens [5]
  Activity: Active
PBMC [6]
  Activity: 5630 pg/mL
Homo sapiens [7]
  Activity: Active
[8]
  fold change (FC): 2
PBMC [9]
  Activity: 354 pg/mL
Homo sapiens [10]
  Activity: Active
Homo sapiens [11]
  Activity: Active
PBMC [12]
  Activity: 52900 pg/mL
[13]
  Activity: inactive
[14]
  remaining at 10 min: 79%
PBMC [15]
  Activity: 287 pg/mL
PBMC [16]
  Activity: 261 pg/mL
Homo sapiens [17]
  Activity: Active
Mus musculus
  Activity: Active
Homo sapiens [18]
  Activity: Active
PBMC [19]
  Activity: 76 pg/mL
PBMC [20]
  Activity: 9220 pg/mL

— ChEMBL document CHEMBL1154352, “Toll-like receptor 7 selective synthetic oligoribonucleotide agonists: synthesis and structure-activity relationship studies” (J Med Chem, 2009)
